For assay [1], the system named is A-375. Briefly: Antiproliferative activity against human A375 cells assessed as cell growth at 25 uM after 96 hrs by trypan blue assay. In kind it is functional. As to conditions: A-375, 96 h, read-out: Activity. Summed up: (§1)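 A375 melanoma cells grown in DMEM with 10% FCS at 37 °C, 5% CO2; compounds added in DMSO after 56 h (DMSO 0.005% final for controls). Medium with drug renewed every 48 h. After 96 h, cells harvested and Coulter-counted, with trypan blue exclusion for viability. Counts given as % of DMSO controls; data pooled from three experiments.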

The subject of assay [2] is A-375. The assay is described as follows: Antitumor activity against human A375 cells xenografted in athymic nude Harlan mouse assessed as reduced tumor growth at 20 mg/kg, ip administered daily 5 days pre week measured every other day. For orientation: In xenograft studies the graft and the host belong to different species.
Assay [3] concerns A-375. The assay is described as follows: Antiproliferative activity against human A375 cells assessed as cell growth at 15 uM after 96 hrs by trypan blue assay. In kind it is functional. As to conditions: A-375, 96 h, read-out: Activity. The method, boiled down: as §1
The subject of assay [4] is A-375. The assay is described as follows: Induction of apoptosis in human A375 cells seeded as low density at 20 uM after 96 hrs by propidium iodide staining-based FACS analysis. On the technique in general: Flow cytometry measures light scatter and fluorescence of single cells or particles in a stream.
The test system of assay [5] is A-375. The assay is described as follows: Induction of human A375 cell differentiation assessed as microtubule reorganization at 20 uM after 96 hrs by immunofluorescence analysis. In kind it is functional, cell-based. Summed up:
(§2)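 A375 cells cultured 96 h with drug, then fixed in 4% paraformaldehyde for 10 min and permeabilized in 0.2% Triton X-100/PBS for 5 min. Immunostained for tubulin and vimentin, nuclei counterstained with DAPI.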

In assay [6] the test system is A-375. The assay is described as follows: Antiproliferative activity against human A375 cells assessed as cell growth at 350 uM after 96 hrs by trypan blue assay. In kind it is functional. Conditions: A-375, 96 h, read-out: Activity. The method, boiled down:
(§3)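 A375 melanoma cells were grown in DMEM with 10% FCS, 2 mM L-glutamine and penicillin/streptomycin at 37 °C in 5% CO2, and plated at (20–50) × 10^3 cells per 35 mm plate. Once adherent (56 h), compound in DMSO was added (DMSO 0.005% final), with fresh drug medium every 48 h. After 96 h, viable cells were counted twice by Coulter counter, with trypan blue exclusion. Results are % of DMSO control, pooled from three experiments.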

Assay [7] has as its system A-375. The assay is described as follows: Induction of human A375 cell differentiation assessed as formation of vimentin intermediate filament at 20 uM after 96 hrs by immunofluorescence analysis. In kind it is functional, cell-based. Summed up: as §2
Assay [8] deals with A-375. Briefly: Induction of apoptosis in human A375 cells seeded as high density at 20 uM after 96 hrs by propidium iodide staining-based FACS analysis.
Assay [9] relates to A-375. The assay is described as follows: Antiproliferative activity against human A375 cells at 350 uM after 96 hrs by trypan blue assay. In kind it is functional. The method, boiled down:
as §3

Assay [10] relates to A-375. The assay is described as follows: Antiproliferative activity against human A375 cells assessed as morphological changes at 5 to 10 uM after 96 hrs by phase contrast microscopy. In kind it is functional, cell-based. Summed up: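 A375 cultures in DMEM/10% FCS exposed to 5, 7.5 or 10 μM drug in DMSO; DMSO-only controls. Dendritic-like extensions scored under phase-contrast or bright-field microscopy.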

Assay [11] relates to A-375. Briefly: Antiproliferative activity against human A375 cells after 96 hrs by trypan blue assay. In kind it is functional, cell-based. The method, boiled down:
as §1

For assay [12], the system named is A-375. Briefly: Induction of apoptosis in human A375 cells assessed as necrotic cells at 25 uM after 96 hrs by propidium iodide staining-based FACS analysis. In kind it is functional, cell-based.
Assay [13] has as its system A-375. Briefly: Induction of apoptosis in human A375 cells after 96 hrs by propidium iodide staining-based FACS analysis. In kind it is functional, cell-based. The method, boiled down: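 A375 cells seeded at low (100 000) or high (300 000) density per 25 cm2 flask and cultured 96 h with 20 μM compound. Harvested for biparametric FACS: DNA content by PI uptake (linear) against side scatter (log); at least 10 000 cells per sample. Apoptotic fraction given as mean and SD of three experiments.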

Assay [14] has as its system A-375. Briefly: Antiproliferative activity against human A375 cells at 5 to 10 uM by trypan blue assay. In kind it is functional, cell-based. Conditions: TDE = time-dependent effect. Summed up:
(§4)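 A375 cells plated at (20-50) × 10^3 per 35 mm dish in DMEM/10% FCS. Drug in DMSO added, renewed every 48 h; DMSO alone for controls. After 48 or 96 h, viable cells counted twice per sample by Coulter counter, with trypan blue check. Cells at time t divided by cells seeded, relative to DMSO control as 100%. Mean and SD: four experiments for dose series (5, 10, 20 μM, 96 h), three for time course (5 or 10 μM).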

For assay [15], the system named is A-375. Briefly: Induction of morphological differentiation in human A375 cells assessed as dentritic-like extension at 5 to 10 uM after 96 hrs by phase contrast microscopy.
For assay [16], the system named is A-375. The assay is described as follows: Antiproliferative activity against human A375 cells at 20 uM after 96 hrs by trypan blue assay. In kind it is functional. Summed up: as §4

Active and inactive are the calls of the source. No cut-off for these calls is given here.

In the case of `CCC(c1nc(SC)[nH]c(=O)c1C)c1c(F)cccc1F` (stereo not drawn), the growth at 25 µM in the assay with A-375 [1] worked out at 40%.
Consider `O=C1Nc2ccc(Cl)cc2[C@@](C#CC2CC2)(C(F)(F)F)O1` [EFAVIRENZ], for which, in the assay with A-375 [2], the outcome was Active. Moreover, in the assay on A-375 [3], the growth at 15 µM was 51%.
For the molecule `CCC(c1nc(S)[nH]c(=O)c1C)c1c(F)cccc1F` (stereo not drawn), the growth at 25 µM in the assay with A-375 [1] was determined as 76%.
As to `CCC(c1nc(SC(C)C)[nH]c(=O)c1C)c1c(F)cccc1F` (stereo not drawn), in the assay on A-375 [1], the growth at 25 µM was found to be 12%.
On to `CCC(c1cc(O)nc(SC(C)C)n1)c1c(F)cccc1F` (stereo not drawn), for which the growth at 25 µM in the assay with A-375 [1] is 19%.
On the same count and under the same terms, next, `CCC(c1cc(=O)[nH]c(S)n1)c1c(F)cccc1F` (stereo not drawn): 100%; `CCC(c1cc(=O)[nH]c(SC)n1)c1c(F)cccc1F` (stereo not drawn): 13%.
On to `Cc1ccnc2c1NC(=O)c1cccnc1N2C1CC1` [NEVIRAPINE], for which the outcome in the assay with A-375 [4] and in the assay on A-375 [8] was inactive. In addition, the outcome in the assay with A-375 [5] and in the assay on A-375 [7] was Active. Moreover, the growth at 350 µM in the assay on A-375 [6] stood at 35%. Also, the Activity in the assay on A-375 [9] is reported as 50%.
Regarding `CCC(c1cc(O)nc(SC2CCCC2)n1)c1c(F)cccc1F` (stereo not drawn), in the assay with A-375 [1], the growth at 25 µM came to 22%.
Turning to `CCC(C)Sc1nc(C(CC)c2c(F)cccc2F)c(C)c(=O)[nH]1` (mixture of isomers), the result in the assay with A-375 [10], with A-375 [2] and in the assay on A-375 [12] was Active. Besides, the growth at 25 µM in the assay with A-375 [1] is 5%. Also, the Activity entry in the assay on A-375 [11] and in the assay on A-375 [13] was “Dose-dependent effect” each time.
For the molecule `CCC(C)Sc1nc([C@@H](CC)c2c(F)cccc2F)c(C)c(=O)[nH]1` (stereo partly drawn), the outcome in the assay on A-375 [4] was inactive. For the same molecule, the result in the assay on A-375 [5], in the assay on A-375 [7], with A-375 [8] and with A-375 [15] was Active. The Activity result in the assay with A-375 [14] is “tde”; in the assay with A-375 [16], 70%.
As to `CCC(c1nc(SC2CCCC2)[nH]c(=O)c1C)c1c(F)cccc1F` (stereo not drawn), the growth at 25 µM in the assay with A-375 [1] turned out to be 5%.
Regarding `CCC(C)Sc1nc(C(CC)c2c(F)cccc2F)cc(=O)[nH]1` (stereo not drawn), in the assay with A-375 [1], the growth at 25 µM was determined as 13%.
Consider `CCC(C)Sc1nc([C@H](CC)c2c(F)cccc2F)c(C)c(=O)[nH]1` (stereo partly drawn), for which, in the assay on A-375 [4], the outcome was inactive. Moreover, the result in the assay on A-375 [5], with A-375 [7], with A-375 [2], with A-375 [8] and with A-375 [15] was Active. Moreover, the values for the Activity result with A-375 [14] and in the assay on A-375 [16] were “tde” and 70%, respectively.

Values taken from ChEMBL document CHEMBL1817664, “Modulation of cell differentiation, proliferation, and tumor growth by dihydrobenzyloxopyrimidine non-nucleoside reverse transcriptase inhibitors” (2011).
